Source: publication PMC4062594 (Nature chemical biology, 2014)

Legend:
PTP1B1-405 = target: T1, PTP1B1-405 (Homo sapiens, UniProt P18031); experiment: Gel filtration
T1 sequence (P18031 1-405): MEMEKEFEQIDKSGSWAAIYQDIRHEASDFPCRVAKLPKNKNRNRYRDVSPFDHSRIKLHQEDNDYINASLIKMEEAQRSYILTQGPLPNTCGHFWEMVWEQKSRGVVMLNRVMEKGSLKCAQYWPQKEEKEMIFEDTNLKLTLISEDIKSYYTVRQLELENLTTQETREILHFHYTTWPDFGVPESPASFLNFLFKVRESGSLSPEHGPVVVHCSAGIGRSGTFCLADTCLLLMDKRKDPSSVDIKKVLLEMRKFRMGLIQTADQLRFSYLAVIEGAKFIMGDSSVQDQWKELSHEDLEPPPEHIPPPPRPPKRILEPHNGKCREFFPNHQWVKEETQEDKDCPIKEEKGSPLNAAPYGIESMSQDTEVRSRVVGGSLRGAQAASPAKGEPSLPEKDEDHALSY

PTP1B (1-367) = target: T2, PTP1B (1-367) (Homo sapiens, UniProt P18031); experiment: PTP assay, truncation mutant; format: biochemical; details: similar to PTP1B1-321
T2 sequence (P18031 1-367): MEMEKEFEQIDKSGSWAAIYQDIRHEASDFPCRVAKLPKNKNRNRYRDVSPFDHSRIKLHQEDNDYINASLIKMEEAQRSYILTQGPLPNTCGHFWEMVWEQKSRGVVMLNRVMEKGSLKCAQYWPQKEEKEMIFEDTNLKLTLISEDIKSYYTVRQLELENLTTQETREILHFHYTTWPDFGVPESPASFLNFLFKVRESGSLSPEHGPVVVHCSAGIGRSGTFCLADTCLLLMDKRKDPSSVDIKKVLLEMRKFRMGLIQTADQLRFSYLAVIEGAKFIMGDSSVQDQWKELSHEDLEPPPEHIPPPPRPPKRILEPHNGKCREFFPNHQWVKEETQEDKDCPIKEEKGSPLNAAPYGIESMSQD
Summary of the method: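 Continuous fluorescence PTP assay with 10 nM purified PTP1B and 10 μM DiFMUP substrate. Emission at 450 nm was monitored for 20 minutes.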

SKBR3 cells = experiment: Cell migration assay; format: cell-based; details: HER2-positive, MSI-1436 5 µM
[1] = system: panel of breast cancer cells; experiment: Annexin/PI staining; format: cell-based; details: cells sensitive to Lapatinib
Summary of the method: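 Cells (1 × 10^5) plated in 6-well plates in growth medium, left untreated or given test compound at 2 and 5 μM. Stained with annexin and PI per kit instructions, then analysed by flow cytometry.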

[2] = system: BT474 xenografts re-expressing wild type or L192A/S372P PTP1B; experiment: BT474 xenografts with PTP1B suppressed and re-expressed; format: in vivo, mouse; details: 5 mg/kg, two independent experiments
Summary of the method: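 BT474 cells with PTP1B suppressed by RNAi and re-expressing wild type or mutant PTP1B were used. Luciferase-expressing cells (5×10^6) were injected orthotopically into mammary fat pads of SCID-beige mice in 1:1 DMEM/growth factor-reduced Matrigel. Mice were randomised to saline or test compound 5 mg/kg i.p. every third day. Tumours were followed by luciferin imaging and by palpation (volume = width2 × length/2) three times weekly.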

- calculated molecular weight of PTP1B1-405 (PTP1B1-405; in the presence of the inhibitor (~47k in the absence)): ~ 43 k
- inhibitory potency compared to PTP1B1-405 and PTP1B1-394 (PTP1B (1-367)): lower
Structure (SMILES): CC(C)[C@@H](CC[C@@H](C)[C@H]1CC[C@H]2[C@@H]3[C@H](O)C[C@H]4C[C@@H](NCCCNCCCCNCCCN)CC[C@]4(C)[C@H]3CC[C@]12C)OS(=O)(=O)O [MSI-1436, Trodusquemine]
- oligomerization of the phosphatase (PTP1B1-405): did not cause the phosphatase to oligomerize
- migration (SKBR3 cells): attenuated migration
- apoptosis [1]: limited effect on apoptosis
- sensitivity of xenografts re-expressing wild type PTP1B versus mutant protein [2]: more sensitive
